Molecules are shown by their SMILES. Where “and” joins values, the source holds several entries; their conditions need not be identical. Equal entries are not always repeated.

As usually defined, the IC50 is the concentration at which inhibition is half-maximal. Low readings indicate higher potency, high ones lower potency. A word on the Ki: it is a dissociation constant, usually derived from enzyme kinetics or from competition with a known ligand. A high value points to a looser hold on the target. The inhibition is the change of the read-out against control, counted positive when it falls.

For one test, the target named is HsGSK3β (Homo sapiens, UniProt P49841). As to the kind of experiment: HsGSK3β radiometric Flashplate assay. The class given is biochemical.
Sequence of HsGSK3β (P49841 whole entry): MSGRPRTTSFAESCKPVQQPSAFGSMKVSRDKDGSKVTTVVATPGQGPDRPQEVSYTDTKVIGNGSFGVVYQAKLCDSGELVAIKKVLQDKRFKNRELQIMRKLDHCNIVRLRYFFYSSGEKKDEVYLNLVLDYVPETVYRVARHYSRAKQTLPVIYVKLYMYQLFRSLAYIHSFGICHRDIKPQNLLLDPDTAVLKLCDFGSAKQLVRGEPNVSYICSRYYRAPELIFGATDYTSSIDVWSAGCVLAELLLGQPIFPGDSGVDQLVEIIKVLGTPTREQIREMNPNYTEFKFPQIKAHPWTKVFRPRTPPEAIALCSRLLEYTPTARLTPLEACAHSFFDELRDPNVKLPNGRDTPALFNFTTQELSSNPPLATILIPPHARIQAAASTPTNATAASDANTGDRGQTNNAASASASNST
Test [1] addresses T1, TbGSK3 (Trypanosoma brucei brucei, UniProt Q388M1).
T1 sequence (Q388M1 1-352): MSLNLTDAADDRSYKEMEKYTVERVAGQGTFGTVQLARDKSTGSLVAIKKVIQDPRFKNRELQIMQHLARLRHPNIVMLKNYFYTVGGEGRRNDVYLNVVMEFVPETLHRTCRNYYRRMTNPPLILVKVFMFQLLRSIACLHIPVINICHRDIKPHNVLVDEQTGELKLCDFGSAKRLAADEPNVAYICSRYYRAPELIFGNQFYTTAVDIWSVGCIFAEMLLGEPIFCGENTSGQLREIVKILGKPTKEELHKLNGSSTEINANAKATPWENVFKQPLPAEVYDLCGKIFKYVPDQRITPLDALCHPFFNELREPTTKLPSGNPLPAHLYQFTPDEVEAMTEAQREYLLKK
As to the kind of experiment: Mechanism of inhibition of TbGSK3. The class given is biochemical. The note with it: for mechanism of inhibition: versus ATP, saturating GSP2. The essentials: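 Rates (CPM) measured at 10 test-compound concentrations × four ATP concentrations, GSP2 phosphopeptide saturating. Lineweaver–Burk plots examined for competitive, mixed or uncompetitive patterns; apparent K_i calculated.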

Test [2] has as its target T1, TbGSK3. As to the kind of experiment: TbGSK3 radiometric Flashplate potency assay. The conditions noted are these: for IC50: IC50 TbGSK3, Flashplate, 1 μM ATP (<KM); for fold less active than 8 against TbGSK3: compared with compound 8. The class given is biochemical. The gist of the method:
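Radiometric streptavidin Flashplate capture of biotinylated phosphoproduct. MBP-fused short TbGSK3 (2.5 nM), 1 μM biotinylated GSP2, 1 μM ATP plus 3.7 KBq [γ-³³P]ATP/well. 10-point titration, 30 μM–0.3 nM final, 1% DMSO. IC50 by four-parameter fit; ligand efficiency = [−RT ln(IC50)]/heavy-atom count.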

The target of a further test is GSK3 (Homo sapiens, UniProt P49841). As to the kind of experiment: Mammalian kinase selectivity panel. Format: biochemical. The note with it: read-out: inhibition of GSK3. The gist of the method: (§1)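 Run by the University of Dundee DSTT mammalian panel, which then held 76 kinases. Test compound screened in duplicate at 10 μM. Each kinase assayed with ATP below its apparent K_M for ATP.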
Sequence of GSK3 (P49841 whole entry): as the sequence (P49841 whole entry) above

The target of another test is CDK2-Cyclin A (Homo sapiens, UniProt P24941). As to the kind of experiment: Mammalian kinase selectivity panel. Format: biochemical. The note with it: read-out: inhibition of CDK2. The gist of the method:
as §1

In test [3] the test system is MRC5 (human lung fibroblast) cells. Put plainly: MRC5 proliferation assay. The conditions noted are these: T. brucei versus MRC5. The class given is cell-based. The essentials: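 MRC5 human lung fibroblasts, 2×10³ cells/well, grown in MEM with 10% foetal bovine serum. Test compound from 50 μM to 0.5 nM. Incubated 69 h at 37 °C, 5% CO₂. Resazurin added (50 μM final), then a further 4 h under the same conditions. Read by fluorescence.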

The target in another test is 76 mammalian kinases. As to the kind of experiment: Mammalian kinase selectivity panel, whole panel. The class given is biochemical. The conditions noted are these: 10 μM.

`Nc1nc(Nc2ccccc2)sc1C(=O)c1c(F)cccc1F` [Compound 14, (4-Amino-2-(phenylamino)thiazol-5-yl)(2,6-difluorophenyl)methanone]: the IC50 at HsGSK3β came to 5 nM. In addition, on TbGSK3 [1], the inhibition constant (Ki) came to 50 ± 10 nM and the mechanism of inhibition entry is “ATP-competitive”. Also, the half-maximal inhibitory concentration (IC50) on TbGSK3 [2] came out at 20 nM.

`COc1cccc(OC)c1C(=O)c1sc(Nc2ccccc2)nc1N` [Compound 15, (4-Amino-2-(phenylamino)thiazol-5-yl)(2,6-dimethoxyphenyl)methanone]: the half-inhibitory concentration (IC50) was 2000 nM against HsGSK3β and 400 nM at TbGSK3 [2]. For the same compound, the “fold less active than 14 against TbGSK3” value on TbGSK3 [2] (compared with compound 14) is listed as “over 10 fold”.

Take `Nc1nc(Nc2ccccc2)sc1C(=O)c1cccc(Br)c1` [Compound 16, (4-Amino-2-(phenylamino)thiazol-5-yl)(3-bromophenyl)methanone]: the IC50 was determined as 5 nM against HsGSK3β and 100 nM against TbGSK3 [2].

Take `Cc1cccc(C)c1Nc1nc(N)c(C(=O)c2ccccc2)s1` [Compound 17, (4-Amino-2-((2,6-dimethylphenyl)amino)thiazol-5-yl)(phenyl)methanone]: the midpoint of inhibition against HsGSK3β, the IC50, lay at 200 nM. On TbGSK3 [2], it took 200 nM to reach half-maximal inhibition (IC50) and the “fold less active than 8 against TbGSK3” value was “approximately 10 fold”.

On to `Cc1ccc(Nc2nc(N)c(C(=O)c3ccccc3)s2)cc1C` [Compound 18, (4-Amino-2-((3,4-dimethylphenyl)amino)thiazol-5-yl)(phenyl)methanone], for which the IC50 against HsGSK3β was 2 nM; against TbGSK3 [2], 60 nM.

`Nc1nc(NC2CCCCC2)sc1C(=O)c1ccccc1` [Compound 19, (4-Amino-2-(cyclohexylamino)thiazol-5-yl)(phenyl)methanone]: the IC50 at HsGSK3β amounted to 2 nM. At TbGSK3 [1], the Ki turned out to be 250 ± 30 nM and the mechanism of inhibition result was “ATP-competitive”. In addition, at TbGSK3 [2], the IC50 was 190 nM and 200 nM; the “fold less active than 8 against TbGSK3” value is “sixfold”.

In the case of `Nc1nc(NCC2CCCCC2)sc1C(=O)c1ccccc1` [Compound 20, (4-Amino-2-((cyclohexylmethyl)amino)thiazol-5-yl)(phenyl)methanone], the IC50 is 20 nM against HsGSK3β and 700 nM at TbGSK3 [2].

With `Nc1nc(NCCc2ccccc2)sc1C(=O)c1ccccc1` [Compound 21, (4-Amino-2-(phenethylamino)thiazol-5-yl)(phenyl)methanone], the IC50 against HsGSK3β came out at 3 nM; against TbGSK3 [2], 500 nM.

As to `CC(C)(C)C(=O)c1sc(NC2CCCCC2)nc1N` [Compound 22, 1-(4-Amino-2-(cyclohexylamino)thiazol-5-yl)-2,2-dimethylpropan-1-one], the inhibition at 10 µM on GSK3 is over 70%. In addition, the inhibition at 10 µM at CDK2-Cyclin A was over 70%. In test [3], the “selectivity over the human MRC5 cell line” value was over 150 fold. Besides, the “kinases of the panel inhibited at the >90 % level” value on 76 mammalian kinases is reported as “did not inhibit any kinase at the >90 % level”. Also, on TbGSK3 [2], 12000 nM corresponded to half-maximal inhibition (IC50) and the “fold less active than 8 against TbGSK3” value is about 300 fold.

The values above are taken from article PMC3728731 (Chemmedchem, 2013).
